For test [1], the species on record is Homo sapiens. The test is described as follows: Inhibition of P-gp in human MCF7/ADR cells assessed as increase in intracellular Rh123 accumulation after 1 hr by flow cytometry. Format: cell-based. The gist of the method:
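Exponentially growing MCF-7/ADR cells (3 × 10^5/mL) loaded with Rh123 (5 μM) with or without modulator (5, 10, 20 μM) or verapamil (10 μg/mL), 1 h at 37 °C. Rh123 accumulation (%) by flow cytometry, excitation 488 nm, emission through 530 nm filter; untreated cells as negative control. Mean ± SD of three independent experiments.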
A general note: Flow cytometry measures light scatter and fluorescence of single cells or particles in a stream.

The species named for test [2] is Homo sapiens. Nature of the test: Inhibition of P-gp in human MCF7/ADR cells assessed as potentiation of adriamycin-induced cytotoxicity by measuring fold reduction in adriamycin IC50 at 5 uM after 48 hrs by MTT assay relative to adriamycin alone. Format: cell-based. The method in brief:
(§1)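 MCF-7/ADR (ADM-selected, P-gp-overexpressing) and MCF-7 cells given graded adriamycin with or without modulator (5 or 10 μM) or verapamil 10 μg/mL for 48 h; MTT read at 570 nm. Reversal fold from adriamycin IC50 alone versus IC50 in combination.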

Another test has as its system NCI/ADR-RES. The test is described as follows: Cytotoxicity against human MCF7/ADR cells after 48 hrs by MTT assay. Format: functional, cell-based. The gist of the method: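 MTT format as for parental lines: 48 h exposure to various concentrations in ADM-selected P-gp-overexpressing MCF-7/ADR cells, absorbance at 570 nm after 4 h MTT, IC50 from percent growth inhibition.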
(In general: Formazan colour is commonly taken as a measure of viable cells.)

For test [3], the species on record is Homo sapiens. Nature of the test: Inhibition of P-gp in human MCF7/ADR cells assessed as increase in intracellular accumulation of adriamycin after 1 hr by flow cytometry. It is filed as cell-based. The gist of the method:
(§2)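 4 × 10^5 MCF-7 or MCF-7/ADR cells incubated 1 h at 37 °C with 10.0 μM adriamycin alone or with modulator (5, 10, 20 μM) or verapamil (10 μg/mL); washed twice in ice-cold PBS. Adriamycin accumulation (%) by flow cytometry relative to untreated cells. Mean ± SD, three independent experiments.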

For test [4], the system named is MCF7. The test is described as follows: Cytotoxicity against human MCF7 cells after 48 hrs by MTT assay. It is filed as functional, cell-based. Conditions: MCF7, 48 h. The method in brief:
(§3)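 Cells seeded at 5000−10 000 per well, preincubated 12 h at 37 °C, 5% CO2, then exposed to a range of concentrations for 48 h. MTT added, absorbance read at 570 nm after 4 h; percent growth inhibition used to derive IC50. Adriamycin as positive control.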

The test system of another test is A549. The test is described as follows: Cytotoxicity against human A549 cells after 48 hrs by MTT assay. It is filed as functional, cell-based. Particulars: A549, 48 h. The method in brief:
as §3

Test [5] is filed under the species Homo sapiens. Nature of the test: Inhibition of P-gp in human MCF7/ADR cells assessed as potentiation of adriamycin-induced cytotoxicity by measuring fold reduction in adriamycin IC50 at 10 uM after 48 hrs by MTT assay relative to adriamycin alone. It is filed as cell-based. The method in brief: as §1
The species named for test [6] is Homo sapiens. Nature of the test: Inhibition of P-gp in human MCF7/ADR cells assessed as increase in intracellular accumulation of adriamycin by measuring increase in fluorescence intensity at 10 uM after 24 hrs by fluorescence microscopic analysis. Format: cell-based. The gist of the method:
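MCF-7/ADR cells imaged by fluorescence microscopy for adriamycin fluorescence after 24 h incubation with or without modulator (10 μM) or verapamil (10 μg/mL); untreated cells as negative control.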

Test [7] concerns MCF7. The test is described as follows: Increase in adriamycin accumulation in human MCF7 cells at 20 uM after 1 hr by flow cytometry. It is filed as functional, cell-based. The gist of the method: as §2
Another test has as its system A2780. Nature of the test: Cytotoxicity against human A2780 cells after 48 hrs by MTT assay. Conditions: A2780, 48 h. Format: functional, cell-based. The method in brief:
as §3

The species named for test [8] is Homo sapiens. Nature of the test: Inhibition of P-gp in human MCF7/ADR cells assessed as increase in intracellular Rh123 accumulation by measuring increase in fluorescence intensity after 24 hrs by fluorescence microscopic analysis. It is filed as cell-based. The gist of the method: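 Rh123 (5 μM)-exposed MCF-7/ADR cells, untreated or treated with modulator (10 μM) or verapamil (10 μg/mL), photographed by fluorescence microscopy after 24 h.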

Test [9] deals with MCF7. The test is described as follows: Increase in adriamycin accumulation in human MCF7 cells at 10 ug/ml after 1 hr by flow cytometry. Format: functional, cell-based. The gist of the method:
as §2

The species entered for test [10] is Homo sapiens. Conditions: 10 ug/ml.

The term pIC50 denotes the IC50 on a negative log10 scale, so that one unit is a factor of ten. Read a high pIC50 as a small IC50.

Molecules are shown by their SMILES. pIC50: −log10 of the molar value. Structures can show the parent of a compound that is named as a salt. Active and inactive are the calls of the source. The rule behind the calls is not given here.

On to `COC1=C(c2ccc(OC)cc2)C(=O)C=C(c2ccccc2)C1=O`, for which the inhibition result in the test listed under Homo sapiens [1], in the test listed under Homo sapiens [3] and in the test filed under Homo sapiens [8] was “Dose-dependent effect” throughout. The fold change (FC) in the test listed under Homo sapiens [2] is 1.3; in the test filed under Homo sapiens [5], 39.1. Further, the negative logarithm of the IC50 (pIC50) in the test on NCI/ADR-RES was 4.63; in the test on MCF7 [4] it was 4.70; with A549, 4.40; in the test on A2780, 5.47. Moreover, the inhibition result in the test filed under Homo sapiens [6] was “Active”. For the same compound, in the test on MCF7 [7], the result was inactive.

Regarding `COc1cc(-c2ccccc2)c(O)c2oc3ccc(O)cc3c12`, the pIC50 is 4.87 in the test with MCF7 [4], less than 4.40 in the test with A549 and 4.60 in the test on A2780.

Take `COc1ccc(-c2cc(OC)c(-c3ccccc3O)c(OC)c2OC)cc1`: the pIC50 with MCF7 [4], with A549 and in the test on A2780 was less than 4.40 each time.

For `COc1cc(-c2ccc(O)cc2)c(O)c2oc3ccccc3c12`, the pIC50 is 4.76 in the test on MCF7 [4], less than 4.40 with A549 and 4.40 in the test with A2780.

Regarding `COc1ccc(-c2c(O)cc(-c3ccccc3)c(OC)c2OC)cc1`, the negative logarithm of the IC50 (pIC50) with MCF7 [4], in the test on A549 and with A2780 was less than 4.40 each time.

Turning to `COc1cccc2c1C(=O)c1c(O)c3c(c(O)c1C2=O)C[C@@](O)(C(=O)CO)C[C@@H]3O[C@H]1C[C@H](N)[C@H](O)[C@H](C)O1` [DOXORUBICIN HYDROCHLORIDE], the pIC50 is 5.89 in the test on A549 and 6.30 with A2780.

With `COc1ccc(-c2c(OC)cc(-c3ccccc3)c(OC)c2OC)cc1`, the pIC50 with MCF7 [4], in the test on A549 and in the test with A2780 was less than 4.40 each time.

In the case of `COc1ccc(-c2cc(OC)c(-c3ccccc3)c(OC)c2O)cc1`, the figures for the negative logarithm of the IC50 (pIC50) in the test on MCF7 [4], with A549 and with A2780 were 4.41, 4.90 and less than 4.40, respectively.

As to `COc1cc(-c2ccc(O)cc2)c(O)c2oc3ccc(O)cc3c12`, the pIC50 in the test with MCF7 [4] was 4.75; in the test on A549, less than 4.40; with A2780, 4.67.

On to `O=C1C[C@@](O)(c2ccccc2)[C@H](O)c2oc3ccc(O)cc3c21`, for which the negative-log IC50 (pIC50) with MCF7 [4], in the test on A549 and in the test with A2780 was less than 4.40 each time.

`COc1cc(-c2ccc(O)cc2)c(O)c2oc3cc(O)ccc3c12`: the pIC50 is 4.93 with MCF7 [4], 4.56 with A549 and 4.83 with A2780.

Regarding `COc1ccc(CCN(C)CCCC(C#N)(c2ccc(OC)c(OC)c2)C(C)C)cc1OC` (configuration not stated), the inhibition result in the test listed under Homo sapiens [1] and in the test filed under Homo sapiens [8] was “Dose-dependent effect” each time. The result in the test with MCF7 [9] was inactive. The inhibition result in the test listed under Homo sapiens [10] was “Active”.

On to `COC1=C(c2ccccc2O)C(=O)C=C(c2ccc(O)cc2)C1=O`, for which the pIC50 in the test with MCF7 [4] was 4.78; in the test on A549, less than 4.40; in the test on A2780, 5.07.

Values taken from ChEMBL document CHEMBL4196170, “Cytotoxic p-Terphenyls from the Endolichenic Fungus Floricola striata” (J Nat Prod, 2018).
